How the values were obtained:
[1] = tested on: P388; experiment: Compound was evaluated for reduction in P388 (type I DNA) cell numbers to 50% of control values after a 72 hour exposure.; type: functional, cell-based; details: Mus musculus, P388, 72 h
Summary of the method: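 P388 murine leukemia cells, log-phase cultures; drug present throughout 72 h growth period. IC50 = nominal drug concentration reducing cell density to 50% of control; eight control wells per plate. Averages of at least two (table footnote: three) independent determinations.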

[2] = tested on: Nucleic Acid; experiment: Rate constants (1/s x 10e4) for loss of compound when incubated with calf thymus DNA in SHE buffer (pH 7.0) at 37 degree Centigrade, as determined by HPLC; type: nucleic-acid assay; details: Bos taurus
Summary of the method: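 Aliquots extracted into 1-butanol with NaOAc; unreacted drug quantified by C-18 reverse-phase HPLC, 254 nm. kobs (hydrolysis plus alkylation) from ln(peak area) vs time fit.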

SMILES | IC50 [1] [µM] | k obs [2] [s⁻¹]
CNC(=O)OCc1ncn(CCCc2ccc(NC(=O)c3ccc(Nc4ccnc5ccccc45)cc3)cc2)c1COC(=O)NC | > 20 | 
OCc1c(CO)c2n(c1CCCc1ccc(Nc3c4ccccc4nc4ccccc34)cc1)CCC2 | 1.3 | 0.000187
CNC(=O)OCc1nc(SC)n(CCCc2ccc(NC(=O)c3ccc(Nc4ccnc5ccccc45)cc3)cc2)c1COC(=O)NC | 11 | 8.8e-05
O=C(Nc1ccc(CCCc2c(CO)c(CO)c3n2CCC3)cc1)c1ccc(Nc2ccnc3ccccc23)cc1 | 0.11 | 0.000186
CSc1nc(CO)c(CO)n1CCCc1ccc(NC(=O)c2ccc(Nc3ccnc4ccccc34)cc2)cc1 | > 20 | 
OCc1ncn(CCCc2ccc(Nc3c4ccccc4nc4ccccc34)cc2)c1CO | 12 | 
O=C(Nc1ccc(CCCn2cnc(CO)c2CO)cc1)c1ccc(Nc2ccnc3ccccc23)cc1 | > 20 | 
CSc1nc(CO)c(CO)n1CCCc1ccc(Nc2c3ccccc3nc3ccccc23)cc1 | 1.3 | 
O=C(Nc1ccc(CCc2c(CO)c(CO)c3n2CCC3)cc1)c1ccc(Nc2ccnc3ccccc23)cc1 | 0.03 | 0.000158
CNC(=O)OCc1nc(SC)n(CCCc2ccc(Nc3c4ccccc4nc4ccccc34)cc2)c1COC(=O)NC | 0.8 | 0.000161
CNC(=O)OCc1ncn(CCCc2ccc(Nc3c4ccccc4nc4ccccc34)cc2)c1COC(=O)NC | 16 | 
CNC(=O)OCc1nc(SC)n(C)c1COC(=O)NC | > 20 | 0.000134
